Source: publication PMC2874468 (Journal of the American Chemical Society, 2010)
“And” between values parts separate entries of the source, which are not always exact repeats. Equal values may be shown once.

How the values were obtained:
[1] = molecular target: T1, A. aeolicus IspH (Aquifex aeolicus, UniProt O67625); assay: IspH enzyme inhibition assay; assay type: biochemical
T1 sequence (O67625 1-289): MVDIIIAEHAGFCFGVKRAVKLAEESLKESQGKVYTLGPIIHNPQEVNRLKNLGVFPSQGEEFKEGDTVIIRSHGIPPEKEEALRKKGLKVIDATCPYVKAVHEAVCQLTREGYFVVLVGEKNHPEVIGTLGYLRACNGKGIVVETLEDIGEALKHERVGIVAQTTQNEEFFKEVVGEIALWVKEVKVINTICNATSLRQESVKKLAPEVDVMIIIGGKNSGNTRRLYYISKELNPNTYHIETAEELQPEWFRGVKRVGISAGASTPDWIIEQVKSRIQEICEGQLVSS
In short: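 Ni-NTA-purified recombinant enzyme expressed in E. coli BL-21(DE3). Cluster reconstituted anaerobically with DTT, elemental sulfur and FeCl3 until A410/A280 reached about 0.38. Run anaerobically at room temperature in pH 8.0 Tris·HCl/NaCl/5% glycerol with 0.4 mM dithionite, 2 mM methyl viologen and 72 nM enzyme, across varied HMBPP. Initial rates at 732 nm fitted to Michaelis-Menten.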

[2] = test system: IspH; conditions: cited from earlier work
[3] = molecular target: farnesyl diphosphate synthase; conditions: read-out: Ki, farnesyl diphosphate synthase inhibition; previous work ref 22; cited from earlier work

| Compound | activity in IspH inhibition (in words) [1] | also measured |
| --- | --- | --- |
| C/C(=C\COP(=O)(O)OP(=O)(O)O)CO [HMBPP, E-4-hydroxy-3-methyl-but-2-enyl diphosphate] | – | Km ([1]; read-out: KM for HMBPP, reconstituted A. aeolicus IspH, Michaelis-Menten fit): 5 µM and 7 µM |
| O=P(O)(O)OP(=O)(O)O [PPi] | – | IspH inhibition (weak inhibitors) [2]: ~ 1 mM |
| N#CCOP(=O)(O)OP(=O)(O)O [compound 15, Cyanomethyl diphosphate] | far less active than their acetylenic counterparts | – |
| N#CCCOP(=O)(O)OP(=O)(O)O [compound 16, 2-Cyanoethyl diphosphate] | far less active than their acetylenic counterparts | – |
| Cc1ccc[n+](CC(O)(P(=O)([O-])O)P(=O)(O)O)c1 (stereo not shown) [compound 18] | – | Ki [3]: ~20 nM |
| O=P(O)(O)OP(=O)(O)OCc1ccc(Cl)nc1 [compound 29, (6-Chloropyridin-3-yl)-methyl-diphosphate] | lack of activity | – |
| C#CC(=O)O [propiolic acid] | poor activity | – |
